According to ChEMBL document CHEMBL1136814, “Design of a new peptidomimetic agonist for the melanocortin receptors based on the solution structure of the peptide ligand, Ac-Nle-cyclo[Asp-Pro-DPhe-Arg-Trp-Lys]-NH(2)” (Bioorg Med Chem Lett, 2003):

What was measured:
Melanocortin receptor 4 [1] = biological target: T1, Melanocortin receptor 4 (Homo sapiens, UniProt P32245); assay: Binding affinity towards human melanocortin 4 receptor (hMC4R) using [125I]NDP-alpha-MSH as radioligand
Method in brief: (§1)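 Nonspecific binding taken with excess unlabeled NDP-MSH. Stopped by rapid filtration through GF/C glass-fibre filters, three ice-cold water washes, bound radioactivity by scintillation counting. IC50 from nonlinear regression of concentration curves.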

Melanocortin receptor 3 = Melanocortin receptor 3 (Homo sapiens, UniProt P41968); assay: Binding affinity towards human melanocortin 3 receptor (hMC3R) using [125I]NDP-alpha-MSH as radioligand; method in brief: as §1
Sequence of Melanocortin receptor 3 (P41968 whole entry): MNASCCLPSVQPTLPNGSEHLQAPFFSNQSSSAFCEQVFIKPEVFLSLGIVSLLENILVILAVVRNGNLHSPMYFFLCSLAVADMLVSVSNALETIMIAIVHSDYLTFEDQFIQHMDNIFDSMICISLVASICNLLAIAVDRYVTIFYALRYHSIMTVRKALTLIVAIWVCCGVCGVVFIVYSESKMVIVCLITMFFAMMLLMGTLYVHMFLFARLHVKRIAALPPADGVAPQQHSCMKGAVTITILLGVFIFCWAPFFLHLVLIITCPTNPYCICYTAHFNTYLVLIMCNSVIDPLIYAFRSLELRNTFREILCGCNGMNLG

[2] = biological target: Melanocyte-stimulating hormone receptor (Mus musculus, UniProt Q01727); assay: Binding affinity towards mouse Melanocortin 1 receptor (mMC1R) using [125I]NDP-alpha-MSH as radioligand
Sequence of Melanocyte-stimulating hormone receptor (Q01727 whole entry): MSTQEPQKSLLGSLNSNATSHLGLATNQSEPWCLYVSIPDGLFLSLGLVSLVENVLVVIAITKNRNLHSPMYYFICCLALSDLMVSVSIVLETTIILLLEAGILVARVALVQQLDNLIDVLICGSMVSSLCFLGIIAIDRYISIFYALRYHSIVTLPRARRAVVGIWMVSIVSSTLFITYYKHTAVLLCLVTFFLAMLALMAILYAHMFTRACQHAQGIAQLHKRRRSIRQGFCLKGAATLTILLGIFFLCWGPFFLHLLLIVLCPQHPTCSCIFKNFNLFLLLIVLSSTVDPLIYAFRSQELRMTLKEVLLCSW
Method in brief: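 Receptor membranes ([…]) incubated 2 h at 30 °C in assay buffer with test compound at various concentrations plus 0.2 nM 125I-NDP-α-MSH. Nonspecific binding taken with excess unlabeled NDP-MSH. Stopped by rapid filtration through GF/C glass-fibre filters, three ice-cold water washes, bound radioactivity by scintillation counting. IC50 from nonlinear regression of concentration curves.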

Melanocortin receptor 4 [3] = biological target: T1, Melanocortin receptor 4; assay: Intracellular levels of cAMP in HEK 293 cells expressing human melanocortin 4 receptor (hMC4R); format: cell-based, HEK293
Method in brief: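 Cells seeded at 75,000/well on fibronectin and assayed about 48 h later. Medium replaced with DMEM containing IBMX, peptide added across a six-point dilution range starting at 0.1 nM, 30 min at 37 °C. Lysis stopped the reaction; cAMP quantified by chemiluminescent ELISA. EC50 reported as mean ± SEM of two determinations.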

T1 sequence (P32245 whole entry): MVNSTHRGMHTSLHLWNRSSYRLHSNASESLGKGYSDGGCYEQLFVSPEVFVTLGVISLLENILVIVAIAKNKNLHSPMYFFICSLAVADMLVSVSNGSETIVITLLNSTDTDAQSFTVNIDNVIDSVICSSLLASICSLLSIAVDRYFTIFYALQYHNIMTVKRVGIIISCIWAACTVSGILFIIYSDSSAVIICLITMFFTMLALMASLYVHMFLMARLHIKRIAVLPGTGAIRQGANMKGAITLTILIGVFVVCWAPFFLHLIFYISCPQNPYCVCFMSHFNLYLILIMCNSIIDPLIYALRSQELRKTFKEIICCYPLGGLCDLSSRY

Structure (SMILES)	IC50 (Melanocortin receptor 4 [1]) [µM]	IC50 (Melanocortin receptor 3) [µM]	IC50 [2] [µM]	EC50 (Melanocortin receptor 4 [3]) [µM]
CC(=O)N[C@@H](Cc1ccccc1)C(=O)N(CCCCN)C1CCC(N(CCc2c[nH]c3ccccc23)C(C)=O)CC1 (stereo partly drawn)	9.25	> 10	10	
CC(=O)N(CCCCN=C(N)N)C1CCC(N(CCc2c[nH]c3ccccc23)C(C)=O)CC1 (stereo not drawn)	> 10	> 10	> 10	
CC(=O)N[C@@H](Cc1ccccc1)C(=O)N(CCCCN=C(N)N)C1CCC(N(C)C(C)=O)CC1 (stereo partly drawn)	> 10	> 10	9	

Stronger by IC50 (Melanocortin receptor 4 [1]), values ahead:

IC50 (Melanocortin receptor 4 [1]) [µM]	IC50 (Melanocortin receptor 3) [µM]	IC50 [2] [µM]	EC50 (Melanocortin receptor 4 [3]) [µM]	Structure (SMILES)
3.5	> 10	> 10	0.68	CC(=O)N[C@H](Cc1ccccc1)C(=O)N(CCCCNC(=N)N)C1CCC(N(CCc2c[nH]c3ccccc23)C(C)=O)CC1 (stereo in doubt; trans)
0.5				CC(=O)N[C@H](Cc1ccccc1)C(=O)N(CCCCNC(=N)N)C1CCC(N(CCc2c[nH]c3ccccc23)C(C)=O)CC1 (stereo in doubt; 11)
0.0077	0.28	0.051	0.004	CC(=O)N[C@H](Cc1ccccc1)C(=O)N(CCCCNC(=N)N)C1CCC(N(CCc2c[nH]c3ccccc23)C(C)=O)CC1 (stereo in doubt; cis)
